Results on 2 compounds are retold here after ChEMBL document CHEMBL4376814, “Novel cyclin-dependent kinase 9 (CDK9) inhibitor with suppression of cancer stemness activity against non-small-cell lung cancer” (Eur J Med Chem, 2019).

The target in assay [1] is T1, CDK4/Cyclin D3 (Homo sapiens) (UniProt P11802+P30281). Put plainly: Inhibition of recombinant full-length human CDK4/cyclinD3 at 1 uM using Rb fragment as substrate measured after 40 mins in presence of [gamma33P]ATP by scintillation counting method relative to control. The assay is classed as protein-complex assay. The essentials:
(§1)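 Percent inhibition of kinase activity at a single compound concentration, measured by the outsourced Eurofins KinaseProfiler panel. Values are the mean of two independent experiments.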

The target in assay [2] is T2, CDK6/cyclin D3 (Homo sapiens) (UniProt P30281+Q00534). In words: Inhibition of recombinant full-length human CDK6/cyclinD3 at 1 uM using histone H1 as substrate measured after 40 mins in presence of [gamma33P]ATP by scintillation counting method relative to control. It counts as protein-complex assay. An outline of the steps:
as §1

For assay [3], the target named is T3, CDK9/cyclin T1 (Homo sapiens) (UniProt O60563+P50750). Put plainly: Inhibition of recombinant full-length human CDK9/cyclinT1 at 1 uM using KTFCGTPEYLAPEVRREPRILSEEEQEMFRDFDYIADWC peptide as substrate measured after 40 mins in presence of [gamma33P]ATP by scintillation counting method relative to control. The assay is classed as protein-complex assay. An outline of the steps:
as §1

The target of the next assay is CDK9/cyclin T1 (Homo sapiens, UniProt P50750). In words: Inhibition of recombinant full-length human CDK9/cyclinT1 using KTFCGTPEYLAPEVRREPRILSEEEQEMFRDFDYIADWC peptide as substrate measured after 40 mins in presence of [gamma33P]ATP by scintillation counting method. The assay is classed as protein-complex assay. An outline of the steps: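 IC50 against CDK9/cyclin T1, determined by the outsourced Eurofins KinaseProfiler service. Values are the mean of two independent experiments.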
CDK9/cyclin T1, sequence (O60563 whole entry): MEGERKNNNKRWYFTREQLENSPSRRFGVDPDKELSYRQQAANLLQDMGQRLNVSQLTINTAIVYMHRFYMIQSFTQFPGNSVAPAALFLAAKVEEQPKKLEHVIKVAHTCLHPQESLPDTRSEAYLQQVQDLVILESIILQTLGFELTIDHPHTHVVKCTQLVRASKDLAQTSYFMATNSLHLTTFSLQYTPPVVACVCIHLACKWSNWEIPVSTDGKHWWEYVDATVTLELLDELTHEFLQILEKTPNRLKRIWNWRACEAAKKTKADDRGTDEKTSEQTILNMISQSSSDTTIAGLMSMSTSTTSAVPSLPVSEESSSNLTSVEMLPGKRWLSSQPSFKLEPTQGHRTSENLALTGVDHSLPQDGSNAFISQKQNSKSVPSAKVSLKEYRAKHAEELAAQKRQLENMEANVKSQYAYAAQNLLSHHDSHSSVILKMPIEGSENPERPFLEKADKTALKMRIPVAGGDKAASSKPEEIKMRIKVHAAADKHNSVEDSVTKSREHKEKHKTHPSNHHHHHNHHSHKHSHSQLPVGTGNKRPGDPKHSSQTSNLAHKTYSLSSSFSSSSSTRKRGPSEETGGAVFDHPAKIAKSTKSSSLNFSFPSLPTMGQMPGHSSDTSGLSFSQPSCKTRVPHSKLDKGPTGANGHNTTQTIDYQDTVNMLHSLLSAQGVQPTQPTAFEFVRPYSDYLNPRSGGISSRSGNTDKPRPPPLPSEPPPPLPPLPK
CDK9/cyclin T1, sequence (P50750 whole entry): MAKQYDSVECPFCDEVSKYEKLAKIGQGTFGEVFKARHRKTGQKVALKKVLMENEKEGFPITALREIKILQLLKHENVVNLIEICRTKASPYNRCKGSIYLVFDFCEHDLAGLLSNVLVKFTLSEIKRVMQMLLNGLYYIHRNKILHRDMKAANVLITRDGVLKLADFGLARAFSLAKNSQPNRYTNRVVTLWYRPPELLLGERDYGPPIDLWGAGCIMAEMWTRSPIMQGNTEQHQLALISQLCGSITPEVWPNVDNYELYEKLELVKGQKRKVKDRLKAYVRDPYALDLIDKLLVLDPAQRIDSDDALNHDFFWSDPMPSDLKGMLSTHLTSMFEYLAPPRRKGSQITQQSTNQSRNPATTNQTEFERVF

The target in assay [4] is T1, CDK4/Cyclin D3 (Homo sapiens). In words: Inhibition of recombinant full-length human CDK4/cyclinD3 at 500 nM using Rb fragment as substrate measured after 40 mins in presence of [gamma33P]ATP by scintillation counting method relative to control. The assay is classed as protein-complex assay. An outline of the steps: as §1
Assay [5] deals with T2, CDK6/cyclin D3 (Homo sapiens). Put plainly: Inhibition of recombinant full-length human CDK6/cyclinD3 at 500 nM using histone H1 as substrate measured after 40 mins in presence of [gamma33P]ATP by scintillation counting method relative to control. It counts as protein-complex assay. An outline of the steps: as §1
Assay [6] deals with T3, CDK9/cyclin T1 (Homo sapiens). Put plainly: Inhibition of recombinant full-length human CDK9/cyclinT1 at 500 nM using KTFCGTPEYLAPEVRREPRILSEEEQEMFRDFDYIADWC peptide as substrate measured after 40 mins in presence of [gamma33P]ATP by scintillation counting method relative to control. It counts as protein-complex assay. An outline of the steps: as §1
Assay [7] concerns A549. Put plainly: Antiproliferative activity against human A549 cells assessed as inhibition of cell viability at 1 uM after 72 hrs by CCK-8 assay relative to control. Conditions: A549, 72 h. The assay is classed as functional. The essentials:
(§2)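 Single-concentration viability screen using CCK-8. Cells were seeded at 3000/well and treated for 72 h. A450 read after 1-4 h with reagent. Percent inhibition calculated against untreated control and blank wells as (Ac−As)/(Ac−Ab)×100%.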

Assay [8] relates to A549. In words: Antiproliferative activity against human A549 cells assessed as inhibition of cell viability at 10 uM after 72 hrs by CCK-8 assay relative to control. It counts as functional. The conditions noted are these: A549, 72 h. An outline of the steps:
as §2

Assay [9] has as its system NCI-H1299. In words: Antiproliferative activity against human H1299 cells assessed as inhibition of cell viability at 1 uM after 72 hrs by CCK-8 assay relative to control. It counts as functional. The conditions noted are these: NCI-H1299, 72 h. The essentials: as §2
In general terms: Tetrazolium dyes change colour on reduction, which living cells bring about.

Assay [10] deals with NCI-H1299. In words: Antiproliferative activity against human H1299 cells assessed as inhibition of cell viability at 10 uM after 72 hrs by CCK-8 assay relative to control. The assay is classed as functional. The conditions noted are these: NCI-H1299, 72 h. The essentials: as §2
Assay [11] has as its system MCF7. In words: Antiproliferative activity against human MCF7 cells assessed as inhibition of cell viability at 10 uM after 72 hrs by CCK-8 assay relative to control. It counts as functional. The conditions noted are these: MCF7, 72 h. An outline of the steps:
as §2

Assay [12] concerns MCF7. In words: Antiproliferative activity against human MCF7 cells assessed as inhibition of cell viability at 500 nM after 72 hrs by CCK-8 assay relative to control. It counts as functional. The conditions noted are these: MCF7, 72 h. An outline of the steps:
as §2

The subject of assay [13] is HepG2. In words: Antiproliferative activity against human HepG2 cells assessed as inhibition of cell viability at 10 uM after 72 hrs by CCK-8 assay relative to control. The assay is classed as functional. The conditions noted are these: HepG2, 72 h. An outline of the steps: as §2
In assay [14] the test system is HepG2. Put plainly: Antiproliferative activity against human HepG2 cells assessed as inhibition of cell viability at 500 nM after 72 hrs by CCK-8 assay relative to control. Conditions: HepG2, 72 h. It counts as functional. An outline of the steps: as §2
The subject of assay [15] is SiHa. Put plainly: Antiproliferative activity against human SiHa cells assessed as inhibition of cell viability at 10 uM after 72 hrs by CCK-8 assay relative to control. The assay is classed as functional. An outline of the steps: as §2
Assay [16] concerns SiHa. Put plainly: Antiproliferative activity against human SiHa cells assessed as inhibition of cell viability at 500 nM after 72 hrs by CCK-8 assay relative to control. The assay is classed as functional. The essentials:
as §2

The target of assay [17] is T3, CDK9/cyclin T1 (Homo sapiens). Put plainly: Potency index, ratio of ribociclib IC50 to compound IC50 for inhibition of recombinant full-length human CDK9/cyclinT1. The assay is classed as protein-complex assay.

The inhibition is the relative decrease from the control value, in per cent. As a reminder, the IC50 is the concentration that gives 50% inhibition. As to `CN(C)C(=O)c1cc2cnc(Nc3ccc(C(=O)NCCCCCCCN=C=S)cc3)nc2n1C1CCCC1`, the inhibition in assay [1] amounted to 83%; in [2], 85%; in [3], 97%; in [4] it was 74%; in assay [5], 56%; in assay [6] it was 99%. Besides, the IC50 on CDK9/cyclin T1 turned out to be 12 nM. The inhibition at 1 µM came to 73.7% with A549 [7] and 75.7% in the assay on NCI-H1299 [9]. Also, the inhibition at 10 µM is 101% with A549 [8]; 107% in the assay with NCI-H1299 [10]; 99% in the assay on MCF7 [11]; 89% in the assay on HepG2 [13]; 95% in the assay with SiHa [15]. For the same compound, the results for the inhibition at 0.5 µM with MCF7 [12], with HepG2 [14] and with SiHa [16] were 85%, 68% and 90%, respectively.

Regarding `CN(C)C(=O)c1cc2cnc(Nc3ccc(S(=O)(=O)NCCCCCCCN=C=S)cc3)nc2n1C1CCCC1`, the inhibition in assay [1] was found to be 86%; in [2] it was 77%; in [3], 97%; in assay [4], 84%; in assay [5] it was 45%; in assay [6] it was 97%. Moreover, on CDK9/cyclin T1, the IC50 amounted to 9 nM. The inhibition at 1 µM came to 32.6% in the assay with A549 [7] and 58.9% in the assay with NCI-H1299 [9]. Also, the inhibition at 10 µM in the assay with A549 [8] came to 101%; with NCI-H1299 [10], 83%. The Ratio IC50 in assay [17] was above 20.
